Tests used:
Type in all cases: in vivo, Wistar rats
P-gp = assay: Immunohistochemistry of efflux proteins in brain tissue; conditions: intranasal 1.25 mg/kg, 14 days, score 0-12
MRP1 = assay: as above; conditions: intranasal 1.25 mg/kg, 14 days, score 0-12
BCRP = assay: as above; conditions: intranasal 1.25 mg/kg, 14 days, score 0-12
[1] = Pharmacokinetics in blood and vital organs; conditions: for CL/F: gavage; for AUC(0-t) / Cmax / MRT last / Tmax / half-life: male, Wistar, rat, po
Summary of the method: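 Male Wistar rats (200±20 g) received the test compound as an aqueous solution by gavage. Five rats were sampled at each of 11 times from 5 min to 24 h, and blood and organs were collected and weighed. Tissue homogenates (1% perchloric acid) and plasma (6% perchloric acid) were deproteinized, extracted into ethyl acetate at pH 11.8, and analysed by HPLC at 308 nm. Mean±SD, n=5.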

[2] = nasal NEs vs gavage HupA aqueous solution

C/C=C1\[C@H]2C=C(C)C[C@]1(N)c1ccc(=O)[nH]c1C2 [HupA Solution, huperzine A]
P-gp protein expression (immunoreactive score) (P-gp): higher in the HupA aqueous solution group than in the blank control group | MRP1 protein expression (immunoreactive score) (MRP1): higher in the HupA aqueous solution group than in the blank control group | BCRP protein expression (immunoreactive score) (BCRP): higher in the HupA aqueous solution group than in the blank control group | CL/F ([1]; Brain): 42.63 ± 7.93 mL·h | CL/F ([1]; Heart): 7.26 ± 0.05 mL·h | CL/F ([1]; Kidney): 0.91 ± 0.02 mL·h | CL/F ([1]; Liver): 2.88 ± 0.15 mL·h | CL/F ([1]; Lung): 4.03 ± 0.09 mL·h | CL/F ([1]; Plasma): 9.88 ± 0.89 mL·h | CL/F ([1]; Spleen): 2.45 ± 0.03 mL·h | AUC(0-t) ([1]; brain): 0.0286 ± 0.00572 µg·h/mL | Cmax ([1]; brain): 0.015 ± 0.00425 µg/mL | MRT last ([1]; brain): 1.49 ± 0.12 h | Tmax ([1]; brain): 0.5 h | half-life ([1]; brain): 1.27 ± 0.16 h | AUC(0-t) ([1]; heart): 0.163 ± 0.00585 µg·h/mL | Cmax ([1]; heart): 0.163 ± 0.00733 µg/mL | MRT last ([1]; heart): 1.6 ± 0.05 h | Tmax ([1]; heart): 0.5 h | half-life ([1]; heart): 2.21 ± 0.68 h | AUC(0-t) ([1]; kidney): 1.35 ± 0.0333 µg·h/mL | Cmax ([1]; kidney): 0.567 ± 0.0406 µg/mL | MRT last ([1]; kidney): 2.78 ± 0.05 h | Tmax ([1]; kidney): 1 h | half-life ([1]; kidney): 2.1 ± 0.1 h | AUC(0-t) ([1]; liver): 0.424 ± 0.0229 µg·h/mL | Cmax ([1]; liver): 0.256 ± 0.00827 µg/mL | MRT last ([1]; liver): 1.95 ± 0.04 h | Tmax ([1]; liver): 0.5 h | AUC(0-t) ([1]; lung): 0.288 ± 0.013 µg·h/mL | Cmax ([1]; lung): 0.173 ± 0.0141 µg/mL | MRT last ([1]; lung): 2.28 ± 0.06 h | Tmax ([1]; lung): 1 h | half-life ([1]; lung): 2.49 ± 0.13 h | AUC(0-t) ([1]; plasma): 0.119 ± 0.0101 µg·h/mL | Cmax ([1]; plasma): 0.109 ± 0.00899 µg/mL | MRT last ([1]; plasma): 1.31 ± 0.12 h | Tmax ([1]; plasma): 0.5 h | half-life ([1]; plasma): 1.77 ± 0.83 h | AUC(0-t) ([1]; spleen): 0.485 ± 0.00511 µg·h/mL | Cmax ([1]; spleen): 0.195 ± 0.00458 µg/mL | MRT last ([1]; spleen): 2.03 ± 0.06 h | Tmax ([1]; spleen): 1 h | Concentration (C) of the drug in brain tissue at the same time point (order) [1, 2]: CLf-HupA-NE>CHupA-NE>CHupA aqueous solution | Duration of action in the brain (T) (order) [1, 2]: TLf-HupA-NE>THupA-NE>THupA aqueous solution

From publication PMC9359405 (International Journal of Nanomedicine, 2022)
